Reference: ChEMBL document CHEMBL1122812, “Novel amino-substituted 3-quinolinecarboxylic acid antibacterial agents: synthesis and structure-activity relationships” (1984)
Values after ≈ are worked out from the molar mass of the structure shown.

Tests used:
Type in all cases: functional
Escherichia coli = assay: In vitro minimum inhibitory concentration against growth of Escherichia coli Vogel
Outline: (§1)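 Tube serial dilution. Cultures grown overnight at 37 °C in tryptose phosphate broth or brain heart infusion broth. Compound stock of 1000 μg/mL (as free acid) made in minimal 0.5 N NaOH, then diluted in distilled water. Dilutions were mixed 1:1 with culture to a final 1×10^5 cells/mL and incubated 18–20 h at 37 °C. MIC = lowest concentration with no visible growth.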

[1] = Antibacterial activity in mice after intraperitoneal administration with 0.5 mL of Escherichia coli Vogel inoculum; settings: sc
Outline: (§2)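 Female ICR mice (18-20 g) infected intraperitoneally with 0.5 mL of E. coli Vogel (grown in brain heart infusion broth, suspended in saline) at 1.9×10^7 cells/mL. Compound as free acid dissolved in dilute NaOH and diluted with water, given once (0.5 mL) sc or po at 0.5 h postinfection. Groups of 10 mice at four or five dose levels, with nonmedicated controls. Deaths recorded daily for 7 days; PD50 by probit analysis.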

Klebsiella pneumoniae = assay: In vitro minimum inhibitory concentration against growth of Klebsiella pneumoniae strain 39645
Outline: (§3)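 Tube serial dilution. Stocks at 1000 μg/mL (free acid) were made in minimal 0.5 N NaOH and diluted in distilled water. Cultures were grown overnight at 37 °C in tryptose phosphate or brain heart infusion broth. Final inoculum was 1×10^5 cells/mL, incubated 18–20 h at 37 °C. MIC was the lowest concentration preventing visible growth.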

Mus musculus = assay: Compound was evaluated for antibacterial activity in mice after peroral administration with 0.5 mL of Escherichia coli Vogel inoculum; settings: po, read-out: PD50; outline: as §2
Pseudomonas aeruginosa = assay: In vitro minimum inhibitory concentration against growth of Pseudomonas aeruginosa MGH-2; outline: as §1
Staphylococcus aureus = assay: In vitro minimum inhibitory concentration against growth of Staphylococcus aureus Smith; outline: as §3

SMILES | MIC (Escherichia coli) [µg/mL] | PD50 [1] [mg/kg] | MIC (Klebsiella pneumoniae) [µg/mL] | ED50 (Mus musculus) [mg/kg] | MIC (Pseudomonas aeruginosa) [µg/mL] | MIC (Staphylococcus aureus) [µg/mL]
CN1CCN(c2cc3c(cc2F)c(=O)c(C(=O)O)cn3N)CC1 | 1.95 (≈ 6.09 µM) | 2.9 |  |  |  | 
CCNn1cc(C(=O)O)c(=O)c2cc(F)c(N3CCN(C)CC3)cc21 | 0.5 (≈ 1.44 µM) |  |  |  |  | 
CNn1cc(C(=O)O)c(=O)c2cc(F)c(N3CCN(C(C)C)CC3)cc21 | 0.5 (≈ 1.38 µM) | 1.5 |  |  |  | 
CNn1cc(C(=O)O)c(=O)c2cc(F)c(N3CCC(O)C3)cc21 (configuration not stated) | 1 (≈ 3.11 µM) |  |  |  |  | 
CNn1cc(C(=O)O)c(=O)c2cc(F)c(N3CCSCC3)cc21 | 0.5 (≈ 1.48 µM) |  |  |  |  | 
C=CCNn1cc(C(=O)O)c(=O)c2cc(F)c(N3CCN(C)CC3)cc21 | 1 (≈ 2.77 µM) | 19 |  |  |  | 
CNn1cc(C(=O)O)c(=O)c2cc(F)c(N3CCCC3)cc21 | 1 (≈ 3.28 µM) |  |  |  |  | 
CCOC(=O)c1cn(NC)c2cc(N3CCN(C)CC3)c(F)cc2c1=O.CS(=O)(=O)O | 62.5 |  |  |  |  | 
CCCNn1cc(C(=O)O)c(=O)c2cc(F)c(N3CCN(C)CC3)cc21 | 1.95 (≈ 5.38 µM) | 33 |  |  |  | 
CN1CCN(c2cc3c(cc2F)c(=O)c(C(=O)O)cn3N(C)C)CC1 | 0.5 (≈ 1.44 µM) | 1.6 |  |  |  | 
CNn1cc(C(=O)O)c(=O)c2cc(F)c(N3CCOCC3)cc21 | 0.5 (≈ 1.56 µM) | 16.6 |  |  |  | 
CNn1cc(C(=O)O)c(=O)c2cc(F)c(N3CCC(O)CC3)cc21 | 1.95 (≈ 5.82 µM) |  |  |  |  | 
CNn1cc(C(=O)O)c(=O)c2cc(F)c(N3CCCC(O)C3)cc21 (configuration not stated) |  | 41 |  |  |  | 
CNn1cc(C(=O)O)c(=O)c2cc(F)c(N3CCN(C(C)=O)CC3)cc21 | 15.6 (≈ 43.1 µM) | 109 |  |  |  | 
CNn1cc(C(=O)O)c(=O)c2cc(F)c(N3CC[N+](C)([O-])CC3)cc21 | 15.6 (≈ 44.5 µM) | 9.4 |  |  |  | 
CCN1CCN(c2cc3c(cc2F)c(=O)c(C(=O)O)cn3NC)CC1 | 0.5 (≈ 1.44 µM) |  |  |  |  | 
CCCN1CCN(c2cc3c(cc2F)c(=O)c(C(=O)O)cn3NC)CC1 | 0.25 (≈ 0.69 µM) | 14.2 |  |  |  | 
CNn1cc(C(=O)O)c(=O)c2cc(F)c(N3CCNCC3)cc21 | 1 (≈ 3.12 µM) | 0.3 | 1 (≈ 3.12 µM) | 6.4 | 1 (≈ 3.12 µM) | 1.95 (≈ 6.09 µM)
CNn1cc(C(=O)O)c(=O)c2cc(F)c(N3CCCNCC3)cc21.Cl |  | 2.8 |  |  |  | 
CNn1cc(C(=O)O)c(=O)c2cc(F)c(N3CCCN(C)CC3)cc21.Cl | 1.95 | 5.5 |  |  |  | 
CNn1cc(C(=O)O)c(=O)c2cc(F)c(N3CCN(C)CC3)cc21 [AMIFLOXACIN] | 0.25 (≈ 0.748 µM) |  | 0.25 (≈ 0.748 µM) | 1 | 1 (≈ 2.99 µM) | 1 (≈ 2.99 µM)
CCn1cc(C(=O)O)c(=O)c2cc(F)c(N3CCNCC3)cc21 [NORFLOXACIN] | 0.5 (≈ 1.57 µM) | 0.3 | 0.5 (≈ 1.57 µM) | 5.9 | 1 (≈ 3.13 µM) | 1.95 (≈ 6.11 µM)
CCn1cc(C(=O)O)c(=O)c2cc(F)c(N3CCN(C)CC3)cc21 [PEFLOXACIN] | 0.25 (≈ 0.75 µM) | 0.5 | 0.5 (≈ 1.5 µM) | 1.1 | 1 (≈ 3 µM) | 1 (≈ 3 µM)
